Experimental data taken from ChEMBL document CHEMBL2384998, “Modular, efficient synthesis of asymmetrically substituted piperazine scaffolds as potent calcium channel blockers” (Bioorg Med Chem Lett, 2013).

Key:
[1] = target: Voltage-dependent L-type calcium channel subunit alpha-1C (Rattus norvegicus, UniProt P22002); experiment: Inhibition of rat cardiac Cav1.2 L-type channel expressed in HEK cells after 20 mins by FLIPR assay; assay type: cell-based, HEK293
In short: (§1)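 Fluorescence Ca²⁺ influx read by FLIPR with the Ca²⁺ indicator dye Fluo-4. Each compound was tested as an 8-point concentration-response profile spanning 0.003–10 μM, giving IC50. Membrane potential and channel state were set by changing the external potassium ion concentration.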

Rattus norvegicus = species on record: Rattus norvegicus; experiment: Selectivity ratio of IC50 for rat cardiac Cav1.2 L-type channel to IC50 for rat brain Cav2.2 N-type channel
[2] = target: Voltage-dependent N-type calcium channel subunit alpha-1B (Rattus norvegicus, UniProt Q02294); experiment: Inhibition of rat brain Cav2.2 N-type channel expressed in HEK cells after 20 mins by FLIPR assay; assay type: cell-based, HEK293; in short: as §1
Voltage-dependent N-type calcium channel subunit alpha-1B, sequence (Q02294 whole entry): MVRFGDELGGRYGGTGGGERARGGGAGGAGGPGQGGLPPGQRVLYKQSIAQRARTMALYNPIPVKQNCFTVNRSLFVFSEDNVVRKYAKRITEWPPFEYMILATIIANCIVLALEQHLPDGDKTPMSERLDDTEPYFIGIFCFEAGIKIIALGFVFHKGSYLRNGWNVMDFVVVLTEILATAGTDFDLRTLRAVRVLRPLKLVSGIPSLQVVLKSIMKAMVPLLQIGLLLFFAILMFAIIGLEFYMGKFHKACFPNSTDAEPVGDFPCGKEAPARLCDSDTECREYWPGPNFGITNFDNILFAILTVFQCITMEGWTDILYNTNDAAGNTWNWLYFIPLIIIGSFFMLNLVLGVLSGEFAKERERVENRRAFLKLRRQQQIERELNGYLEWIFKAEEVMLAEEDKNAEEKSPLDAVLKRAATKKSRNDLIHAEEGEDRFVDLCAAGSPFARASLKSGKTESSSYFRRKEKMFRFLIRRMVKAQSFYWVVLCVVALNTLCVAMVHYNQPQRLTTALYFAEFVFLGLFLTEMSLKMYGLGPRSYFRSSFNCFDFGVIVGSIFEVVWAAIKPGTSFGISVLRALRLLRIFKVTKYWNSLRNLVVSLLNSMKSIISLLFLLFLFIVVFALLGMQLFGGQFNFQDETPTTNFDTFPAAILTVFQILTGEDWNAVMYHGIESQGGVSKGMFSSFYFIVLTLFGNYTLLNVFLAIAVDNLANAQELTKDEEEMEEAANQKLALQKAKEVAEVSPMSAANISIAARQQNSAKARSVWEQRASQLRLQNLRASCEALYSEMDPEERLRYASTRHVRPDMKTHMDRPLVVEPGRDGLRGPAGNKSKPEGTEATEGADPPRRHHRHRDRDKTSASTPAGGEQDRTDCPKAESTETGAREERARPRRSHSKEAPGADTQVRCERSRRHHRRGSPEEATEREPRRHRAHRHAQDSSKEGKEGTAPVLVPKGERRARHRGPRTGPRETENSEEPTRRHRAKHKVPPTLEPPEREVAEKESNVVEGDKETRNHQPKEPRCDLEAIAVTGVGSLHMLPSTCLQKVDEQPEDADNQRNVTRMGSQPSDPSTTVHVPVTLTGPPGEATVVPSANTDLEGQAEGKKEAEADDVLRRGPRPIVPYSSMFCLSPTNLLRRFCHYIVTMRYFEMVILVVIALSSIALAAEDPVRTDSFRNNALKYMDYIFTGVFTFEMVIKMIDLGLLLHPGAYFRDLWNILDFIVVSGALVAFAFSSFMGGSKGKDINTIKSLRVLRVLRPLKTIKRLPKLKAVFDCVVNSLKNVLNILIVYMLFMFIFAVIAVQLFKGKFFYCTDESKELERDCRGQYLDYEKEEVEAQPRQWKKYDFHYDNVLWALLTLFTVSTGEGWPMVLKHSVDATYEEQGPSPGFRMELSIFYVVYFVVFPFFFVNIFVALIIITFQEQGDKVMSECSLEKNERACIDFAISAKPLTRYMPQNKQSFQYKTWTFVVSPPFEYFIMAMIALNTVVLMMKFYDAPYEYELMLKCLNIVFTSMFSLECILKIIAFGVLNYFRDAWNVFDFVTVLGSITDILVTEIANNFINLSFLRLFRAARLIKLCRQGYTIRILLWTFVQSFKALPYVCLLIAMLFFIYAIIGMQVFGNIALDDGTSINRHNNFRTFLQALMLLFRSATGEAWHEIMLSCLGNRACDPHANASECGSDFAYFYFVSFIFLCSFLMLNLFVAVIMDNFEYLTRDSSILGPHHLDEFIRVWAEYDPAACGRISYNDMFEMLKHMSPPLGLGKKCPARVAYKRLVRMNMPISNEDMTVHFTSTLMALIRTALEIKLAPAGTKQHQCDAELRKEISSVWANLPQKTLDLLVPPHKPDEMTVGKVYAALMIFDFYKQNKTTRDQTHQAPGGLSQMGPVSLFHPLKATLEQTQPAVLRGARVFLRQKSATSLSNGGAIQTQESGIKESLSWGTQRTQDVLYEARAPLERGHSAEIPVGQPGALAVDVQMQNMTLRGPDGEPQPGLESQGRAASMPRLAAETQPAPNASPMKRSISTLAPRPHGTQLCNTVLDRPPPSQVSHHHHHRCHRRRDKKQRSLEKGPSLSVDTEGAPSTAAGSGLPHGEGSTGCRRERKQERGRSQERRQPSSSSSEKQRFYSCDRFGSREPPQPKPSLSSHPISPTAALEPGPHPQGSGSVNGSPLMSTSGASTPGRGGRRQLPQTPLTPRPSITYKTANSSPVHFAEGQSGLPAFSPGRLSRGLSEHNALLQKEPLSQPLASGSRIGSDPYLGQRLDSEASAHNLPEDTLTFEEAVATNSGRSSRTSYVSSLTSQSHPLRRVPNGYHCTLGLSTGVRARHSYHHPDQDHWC

Voltage-dependent L-type calcium channel subunit alpha-1C, sequence (P22002 whole entry): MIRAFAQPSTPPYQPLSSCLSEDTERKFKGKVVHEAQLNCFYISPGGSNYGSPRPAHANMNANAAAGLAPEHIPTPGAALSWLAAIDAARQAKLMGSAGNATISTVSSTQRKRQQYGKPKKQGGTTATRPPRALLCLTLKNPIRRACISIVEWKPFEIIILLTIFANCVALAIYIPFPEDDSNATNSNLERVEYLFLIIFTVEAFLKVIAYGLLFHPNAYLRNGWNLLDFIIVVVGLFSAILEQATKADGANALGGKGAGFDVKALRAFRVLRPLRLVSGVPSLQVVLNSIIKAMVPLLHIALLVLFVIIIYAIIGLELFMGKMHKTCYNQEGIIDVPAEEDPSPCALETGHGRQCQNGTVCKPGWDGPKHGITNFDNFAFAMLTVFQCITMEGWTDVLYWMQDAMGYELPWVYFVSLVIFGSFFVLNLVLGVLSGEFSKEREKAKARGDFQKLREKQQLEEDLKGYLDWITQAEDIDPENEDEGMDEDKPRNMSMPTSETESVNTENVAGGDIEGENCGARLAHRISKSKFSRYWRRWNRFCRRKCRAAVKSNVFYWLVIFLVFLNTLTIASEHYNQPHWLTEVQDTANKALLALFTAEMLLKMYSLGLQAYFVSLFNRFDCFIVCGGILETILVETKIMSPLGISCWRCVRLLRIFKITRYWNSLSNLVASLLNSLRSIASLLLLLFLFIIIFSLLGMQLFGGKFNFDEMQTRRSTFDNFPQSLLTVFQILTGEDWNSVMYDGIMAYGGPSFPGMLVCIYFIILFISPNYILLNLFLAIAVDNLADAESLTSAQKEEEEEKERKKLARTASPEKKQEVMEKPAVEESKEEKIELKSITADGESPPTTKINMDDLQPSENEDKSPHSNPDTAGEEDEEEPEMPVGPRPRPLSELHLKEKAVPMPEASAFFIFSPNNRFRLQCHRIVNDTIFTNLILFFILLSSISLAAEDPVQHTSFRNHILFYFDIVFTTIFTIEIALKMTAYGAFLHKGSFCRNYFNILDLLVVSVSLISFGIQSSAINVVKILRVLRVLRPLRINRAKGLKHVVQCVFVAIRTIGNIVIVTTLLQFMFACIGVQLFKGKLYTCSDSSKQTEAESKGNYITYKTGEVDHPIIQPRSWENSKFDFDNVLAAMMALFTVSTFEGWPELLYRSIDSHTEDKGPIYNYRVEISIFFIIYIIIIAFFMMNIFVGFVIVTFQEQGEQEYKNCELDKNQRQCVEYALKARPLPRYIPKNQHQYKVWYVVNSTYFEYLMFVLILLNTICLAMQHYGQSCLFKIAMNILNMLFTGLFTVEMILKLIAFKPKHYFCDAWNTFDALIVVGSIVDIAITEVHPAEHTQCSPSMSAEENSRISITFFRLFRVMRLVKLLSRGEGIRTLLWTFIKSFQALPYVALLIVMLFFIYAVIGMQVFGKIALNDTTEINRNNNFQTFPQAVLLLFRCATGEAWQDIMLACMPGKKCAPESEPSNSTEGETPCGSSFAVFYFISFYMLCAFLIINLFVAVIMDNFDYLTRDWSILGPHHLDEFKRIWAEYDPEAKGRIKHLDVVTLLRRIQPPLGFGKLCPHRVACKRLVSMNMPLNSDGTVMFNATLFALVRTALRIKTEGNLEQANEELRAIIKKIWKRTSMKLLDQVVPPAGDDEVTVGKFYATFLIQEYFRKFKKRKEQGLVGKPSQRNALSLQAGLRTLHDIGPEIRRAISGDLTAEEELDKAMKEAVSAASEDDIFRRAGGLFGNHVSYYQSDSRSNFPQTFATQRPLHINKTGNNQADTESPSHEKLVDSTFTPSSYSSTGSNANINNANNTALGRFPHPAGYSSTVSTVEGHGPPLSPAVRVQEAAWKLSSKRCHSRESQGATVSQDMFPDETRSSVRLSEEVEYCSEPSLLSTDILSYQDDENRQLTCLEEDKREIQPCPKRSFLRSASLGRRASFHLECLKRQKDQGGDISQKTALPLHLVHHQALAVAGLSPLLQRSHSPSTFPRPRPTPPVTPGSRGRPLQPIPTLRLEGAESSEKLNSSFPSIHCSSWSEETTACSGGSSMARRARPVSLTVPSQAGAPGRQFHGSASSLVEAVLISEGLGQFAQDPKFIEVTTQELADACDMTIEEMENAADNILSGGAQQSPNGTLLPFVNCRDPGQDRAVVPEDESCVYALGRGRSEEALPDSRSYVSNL

Structure (SMILES)	IC50 [1]	Ratio IC50 (Rattus norvegicus)	IC50 [2]
C[C@@H]1CN(C(c2ccccc2)c2ccccc2)[C@H](Cc2ccccc2)CN1	1.78 µM	0.4	4.34 µM
CCCCC[C@@H]1CN[C@H](C)CN1Cc1ccccc1 (relative stereo)	9.23 µM	0.9	9.84 µM
CCCCCCCCC[C@@H]1CN[C@H](C)CN1Cc1ccccc1 (relative stereo)	5.6 µM	0.6	10 µM
CCCCC[C@@H]1CN[C@H](C)CN1C(c1ccccc1)c1ccccc1 (relative stereo)	1.78 µM	0.7	2.4 µM
C[C@@H]1CN(C(c2ccccc2)c2ccccc2)[C@H](CCCCO[Si](C)(C)C(C)(C)C)CN1 (relative stereo)	1.53 µM	1.4	1.07 µM
C[C@@H]1CN(C(c2ccccc2)c2ccccc2)[C@H](CCCO[Si](C)(C)C(C)(C)C)CN1 (relative stereo)	6.8 µM	0.7	10 µM
Cc1ccc(S(=O)(=O)N2C[C@@H](CCCO[Si](C)(C)C(C)(C)C)N(C(c3ccccc3)c3ccccc3)C[C@H]2C)cc1 (relative stereo)	5.1 µM	2	2.6 µM
Cc1ccc(S(=O)(=O)N2C[C@@H](CCCCO[Si](C)(C)C(C)(C)C)N(C(c3ccccc3)c3ccccc3)C[C@H]2C)cc1 (relative stereo)	8.2 µM	1.7	4.7 µM
C[C@@H]1CN(C(c2ccccc2)c2ccccc2)[C@H](CCCCO[Si](C)(C)C(C)(C)C)CN1S(=O)(=O)c1ccc(C(F)(F)F)cc1 (relative stereo)	10 µM	1	10 µM
C[C@@H]1CN(C(c2ccccc2)c2ccccc2)[C@H](CCCCO)CN1 (relative stereo)	5.4 µM	6	0.85 µM
C[C@@H]1CN(Cc2ccccc2)[C@H](CCCCO)CN1 (relative stereo)	10 µM		9.6 µM
C[C@@H]1CN(Cc2ccc(F)cc2)[C@H](Cc2ccccc2)CN1 (relative stereo)	10 µM	1.2	8.37 µM
C[C@@H]1CN(Cc2ccc(F)cc2)[C@H](Cc2ccccc2)CN1S(=O)(=O)c1ccc(C(F)(F)F)cc1 (relative stereo)	10 µM	1	10 µM
C[C@@H]1CN(Cc2ccc(F)cc2)[C@H](Cc2ccccc2)CN1C(=O)C(c1ccccc1)c1ccccc1 (relative stereo)			10 µM
C[C@@H]1CN(Cc2ccccc2)[C@H](Cc2ccccc2)CN1 (relative stereo)	10 µM	1	10 µM
C[C@@H]1CN(Cc2ccccc2)[C@H](Cc2ccccc2)CN1S(=O)(=O)c1ccc(C(F)(F)F)cc1 (relative stereo)	10 µM	1	10 µM
C[C@@H]1CN(Cc2ccccc2)[C@H](CCCCO[Si](C)(C)C(C)(C)C)CN1 (relative stereo)	3.34 µM	0.7	4.85 µM
